Values after ≈ are worked out from the molar mass of the structure shown. Active and inactive are the calls of the source. No cut-off for these calls is given here.
Legend:
Echovirus E9 = test: Minimum inhibitory concentration of compound in vitro against echovirus-9; type: functional; details: Enterovirus B
In short: (§1)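 Plaque reduction on day-old HeLa (Ohio) monolayers, about 80 pfu/well. Drug was serially diluted twofold from a 10 mg/mL Me2SO stock into an M-199/10% calf serum/agarose overlay, applied in duplicate after virus adsorption. Plaques were counted after 3 days in 2% CO2, following formaldehyde fixation and crystal violet staining. MIC was the concentration producing 50% plaque reduction.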

Mus musculus [1] = test: Effect of compound on number of survivors per 30 mice at dose 125 mg/kg; type: functional
In short: (§2)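 ICR Buckberg mice (18–21 g) were infected intracerebrally with polio-2 (MEF strain). Compound was given orally bid at 31–250 mg/kg: 1 h before infection, 2 h after, then twice daily for 13 days. Placebo and nonmedicated groups served as controls, with 30 mice per group. Flaccid paralysis and death were scored and survivors counted when the test ended on day 20.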

Mus musculus [2] = test: Effect of compound on number of survivors per 30 mice at dose 250 mg/kg; type: functional; in short: as §2
Mus musculus [3] = test: Effect of compound on number of survivors per 30 mice at dose 31 mg/kg; type: functional; in short: as §2
Mus musculus [4] = test: Effect of compound on number of survivors per 30 mice at dose 63 mg/kg; type: functional; in short: as §2
Mus musculus [5] = test: Effect of compound on number of survivors per 30 mice at nonmed mg/kg; type: functional; in short: as §2
Mus musculus [6] = test: Effect of compound on number of survivors per 30 mice at placebo mg/kg; type: functional; in short: as §2
Mus musculus [7] = test: Effect of compound on Poliovirus induced paralysis and death in mice when administered orally with 31 mg/kg.; type: functional; details: route oral; in short: as §2
Mus musculus [8] = test: Effect of compound on Poliovirus induced paralysis and death in mice when administered orally with dose 125 mg/kg.; type: functional; details: route oral; in short: as §2
Mus musculus [9] = test: Effect of compound on Poliovirus induced paralysis and death in mice when administered orally with dose 250 mg/kg.; type: functional; details: route oral; in short: as §2
Mus musculus [10] = test: Effect of compound on Poliovirus induced paralysis and death in mice when administered orally with dose 63 mg/kg.; type: functional; details: route oral; in short: as §2
Mus musculus [11] = test: Effect of compound on Poliovirus induced paralysis and death in mice when administered orally with nonmed mg/kg.; type: functional; in short: as §2
Mus musculus [12] = test: Effect of compound on Poliovirus induced paralysis and death in mice when administered orally with placebo mg/kg.; type: functional; in short: as §2
Poliovirus 2 [13] = test: In vitro anti-picornavirus activity against Poliovirus type-2.; type: functional; details: Enterovirus C
Poliovirus 2 [14] = test: Minimum inhibitory concentration of compound in vitro against poliovirus-2; type: functional; details: Enterovirus C
In short: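 Plaque-reduction assay on day-old HeLa (Ohio) monolayers at 90% confluence, infected with polio-2 at ca. 80 pfu/well. Adsorption was at least 1 h at 37 °C in 2% CO2. Cells were then overlaid in duplicate with drug in M-199/calf serum/agarose (Me2SO stock at 10 mg/mL, twofold dilutions) and held 3 days. Plaques were fixed with formaldehyde, stained with crystal violet and counted. MIC is the concentration giving 50% plaque reduction.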

Poliovirus 3 = test: Minimum inhibitory concentration of compound in vitro against poliovirus-3; type: functional; details: Enterovirus C
Enterovirus [15] = test: Effect on plaque production by Human Rhinovirus serotype 13; type: functional
In short: (§3)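 HeLa (Ohio) monolayers (day-old, 90%) were infected at about 80 pfu/well and adsorbed at least 1 h at 33 °C in 2% CO2. After 3 days at 33 °C they were fixed with formaldehyde and stained with crystal violet. MIC was the concentration giving 50% fewer plaques.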

Enterovirus [16] = test: Effect on plaque production by Human Rhinovirus serotype 14; type: functional; in short: as §3
Enterovirus [17] = test: Effect on plaque production by Human Rhinovirus serotype 16; type: functional; in short: as §3
Enterovirus [18] = test: Effect on plaque production by Human Rhinovirus serotype 18; type: functional; in short: as §3
Enterovirus [19] = test: Effect on plaque production by Human Rhinovirus serotype 1A (seven most common serotypes); type: functional; in short: as §3
Enterovirus [20] = test: Effect on plaque production by Human Rhinovirus serotype 2; type: functional; in short: as §3
Enterovirus [21] = test: Effect on plaque production by Human Rhinovirus serotype 21; type: functional; in short: as §3
Enterovirus [22] = test: Effect on plaque production by Human Rhinovirus serotype 22; type: functional; in short: as §3
Enterovirus [23] = test: Effect on plaque production by Human Rhinovirus serotype 29; type: functional; in short: as §3
Enterovirus [24] = test: Effect on plaque production by Human Rhinovirus serotype 29 (seven most common serotypes); type: functional; in short: as §3
Enterovirus [25] = test: Effect on plaque production by Human Rhinovirus serotype 3; type: functional; in short: as §3
Enterovirus [26] = test: Effect on plaque production by Human Rhinovirus serotype 31 (seven most common serotypes); type: functional; in short: as §3
Enterovirus [27] = test: Effect on plaque production by Human Rhinovirus serotype 33; type: functional; in short: as §3
Enterovirus [28] = test: Effect on plaque production by Human Rhinovirus serotype 36; type: functional; in short: as §3
Enterovirus [29] = test: Effect on plaque production by Human Rhinovirus serotype 39; type: functional; in short: as §3
Enterovirus [30] = test: Effect on plaque production by Human Rhinovirus serotype 41; NA=Not active; type: functional, organism-based; in short: as §3
Enterovirus [31] = test: Effect on plaque production by Human Rhinovirus serotype 49; type: functional; in short: as §3
Enterovirus [32] = test: Effect on plaque production by Human Rhinovirus serotype 5; type: functional; in short: as §3
Enterovirus [33] = test: Effect on plaque production by Human Rhinovirus serotype 50; type: functional; in short: as §3
Enterovirus [34] = test: Effect on plaque production by Human Rhinovirus serotype 61; type: functional; in short: as §3
Enterovirus [35] = test: Effect on plaque production by Human Rhinovirus serotype 72; NA=Not active; type: functional, organism-based; in short: as §3
Enterovirus [36] = test: Effect on plaque production by Human Rhinovirus serotype 75; type: functional; in short: as §3
Enterovirus [37] = test: Effect on plaque production by Human Rhinovirus serotype 86; type: functional; in short: as §3
Enterovirus [38] = test: Effect on plaque production by Human Rhinovirus serotype 89; type: functional; in short: as §3
rhinovirus A2 [39] = test: Minimum inhibitory concentration of compound in vitro against rhinovirus-2; type: functional, rhinovirus type-2; details: Rhinovirus A; in short: as §3
[40] = Maximum testable level of compound was evaluated; type: functional
In short: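 In the HeLa (Ohio) plaque-overlay system, Me2SO-solubilized compound was twofold serially diluted into the agarose overlay. Uninfected cell controls were run alongside and cells were stained with crystal violet after 3 days. The maximum testable level was taken as the concentration below which no cytotoxic effects were seen.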

Enterovirus [41] = test: Effect on plaque production by Human Rhinovirus serotype 1B (seven most common serotypes); type: functional; in short: as §3
Echovirus E11 = test: Minimum inhibitory concentration of compound in vitro against echovirus-11; type: functional; details: Enterovirus B; in short: as §1
rhinovirus A2 [42] = test: In vitro anti-picornavirus activity against Rhinovirus type-2.; type: functional; details: Rhinovirus A
In short: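 HeLa (Ohio) monolayers (day-old, 90%) were infected at about 80 pfu/well and adsorbed at least 1 h at 33 °C in 2% CO2. After 3 days at 33 °C they were fixed with formaldehyde and stained with crystal violet.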

Enterovirus [43] = test: Effect on plaque production by Human Rhinovirus serotype 15 (seven most common serotypes); type: functional; in short: as §3
Enterovirus [44] = test: Effect on plaque production by Human Rhinovirus serotype 4 (seven most common serotypes); NA=Not active; type: functional, organism-based; in short: as §3

Which results are given for `COc1ccc(OCCCCCCCc2cc(C)no2)c(Cl)c1`?
MIC (Echovirus E9): 0.15 µg/mL (≈ 0.444 µM); Survivors (Mus musculus [1]): 22; Survivors (Mus musculus [2]): 28; Survivors (Mus musculus [3]): 16; Survivors (Mus musculus [4]): 20; Survivors (Mus musculus [5]): 7; Survivors (Mus musculus [6]): 7; survival at 31 mg/kg (Mus musculus [7]): 53%; survival at 125 mg/kg (Mus musculus [8]): 73%; survival at 250 mg/kg (Mus musculus [9]): 93%; survival at 63 mg/kg (Mus musculus [10]): 67%; Survival (Mus musculus [11]): 22%; Survival (Mus musculus [12]): 22%; MIC (Poliovirus 2 [13]): 0.05 µg/mL (≈ 0.148 µM); MIC (Poliovirus 2 [14]): 0.05 µg/mL (≈ 0.148 µM); MIC (Poliovirus 3): 0.08 µg/mL (≈ 0.237 µM); MIC (Enterovirus [15]): 1.9 µg/mL (≈ 5.62 µM); MIC (Enterovirus [16]): 1.35 µg/mL (≈ 4 µM); MIC (Enterovirus [17]): 0.04 µg/mL (≈ 0.118 µM); MIC (Enterovirus [18]): 1.5 µg/mL (≈ 4.44 µM); MIC (Enterovirus [19]): 0.29 µg/mL (≈ 0.858 µM); MIC (Enterovirus [20]): 0.04 µg/mL (≈ 0.118 µM); MIC (Enterovirus [21]): 0.01 µg/mL (≈ 0.0296 µM); MIC (Enterovirus [22]): 0.1 µg/mL (≈ 0.296 µM); MIC (Enterovirus [23]): 3.1 µg/mL (≈ 9.18 µM); MIC (Enterovirus [24]): 0.33 µg/mL (≈ 0.977 µM); MIC (Enterovirus [25]): 0.5 µg/mL (≈ 1.48 µM); MIC (Enterovirus [26]): 0.53 µg/mL (≈ 1.57 µM); MIC (Enterovirus [27]): 0.05 µg/mL (≈ 0.148 µM); MIC (Enterovirus [28]): 0.04 µg/mL (≈ 0.118 µM); MIC (Enterovirus [29]): 0.07 µg/mL (≈ 0.207 µM); MIC (Enterovirus [30]): inactive; MIC (Enterovirus [31]): 0.26 µg/mL (≈ 0.77 µM); MIC (Enterovirus [32]): 5.8 µg/mL (≈ 17.2 µM); MIC (Enterovirus [33]): 0.13 µg/mL (≈ 0.385 µM); MIC (Enterovirus [34]): 0.09 µg/mL (≈ 0.266 µM); MIC (Enterovirus [35]): inactive; MIC (Enterovirus [36]): 4.1 µg/mL (≈ 12.1 µM); MIC (Enterovirus [37]): 0.25 µg/mL (≈ 0.74 µM); MIC (Enterovirus [38]): 0.03 µg/mL (≈ 0.0888 µM); MIC (rhinovirus A2 [39]): 0.04 µg/mL (≈ 0.118 µM); MTL [40]: 12.5 µg/mL; MIC (Enterovirus [41]): 0.37 µg/mL (≈ 1.1 µM); MIC (Echovirus E11): 0.04 µg/mL (≈ 0.118 µM); MIC (rhinovirus A2 [42]): 0.04 µg/mL (≈ 0.118 µM); MIC (Enterovirus [43]): 0.44 µg/mL (≈ 1.3 µM); MIC (Enterovirus [44]): inactive

Reference: ChEMBL document CHEMBL1123011, “Isoxazoles with antipicornavirus activity” (1985)
